Laboratory results published in ChEMBL document CHEMBL1146358, “ANN-QSAR model for selection of anticancer leads from structurally heterogeneous series of compounds” (Eur J Med Chem, 2007).
Converted amounts (≈) assume the structure as drawn.

What was measured:
Assay type in all cases: functional, cell-based
[1] = Growth inhibition of human Molt4/C8 cells; settings: MOLT-4
Method in brief: (§1)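 Cells grown with test compound for 72 h at 37 C in humidified CO2-controlled atmosphere; cells counted by Coulter counter at end of incubation; IC50 = concentration reducing number of living cells by 50%.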

[2] = Growth inhibition of human CEM/0 cells; settings: CCRF-CEM; method in brief: as §1
[3] = Growth inhibition of mouse L1210/0 cells
Method in brief: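 Cells grown with test compound for 48 h at 37 C in humidified CO2-controlled atmosphere; cells counted by Coulter counter at end of incubation; IC50 = concentration reducing number of living cells by 50%.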

SMILES	IC50 [1]	IC50 [2]	IC50 [3]
Cc1cn(C2CCCC2)c(=O)[nH]c1=O	98.8 µg/mL (≈ 509 µM)	138 µg/mL (≈ 710 µM)	85.2 µg/mL (≈ 439 µM)
O=c1[nH]c(=O)n(C2CCCC2)cc1F	78.1 µg/mL (≈ 394 µM)	66 µg/mL (≈ 333 µM)	35.1 µg/mL (≈ 177 µM)
O=c1[nH]c(=O)n(C2CCCC2)cc1Cl	81.3 µg/mL (≈ 379 µM)	82 µg/mL (≈ 382 µM)	103 µg/mL (≈ 480 µM)
O=c1[nH]c(=O)n(C2CCCC2)cc1Br	97.2 µg/mL (≈ 375 µM)	37.1 µg/mL (≈ 143 µM)	50.3 µg/mL (≈ 194 µM)
O=c1[nH]c(=O)n(C2CCCC2)cc1I	53.2 µg/mL (≈ 174 µM)	60.9 µg/mL (≈ 199 µM)	98.8 µg/mL (≈ 323 µM)
O=c1ccn(C2CCCC2)c(=O)[nH]1	108 µg/mL (≈ 599 µM)	80 µg/mL (≈ 444 µM)	66.3 µg/mL (≈ 368 µM)
